A word on the MIC: it is the lowest concentration that inhibits growth of the organism.

7 compounds from ChEMBL document CHEMBL4680061, “Unveiling the active isomer of cycloalanopine, a cyclic opine from Lactobacillus rhamnosus LS8, through synthesis and analog production” (2020) can be followed below.

Assay [1] concerns Salmonella typhimurium. Nature of the assay: Antibacterial activity against Salmonella typhimurium ATCC 13311 assessed as bacterial growth inhibition after overnight incubation by spot-on-lawn assay. Format: functional, Salmonella enterica subsp. enterica serovar Typhimurium. Particulars: Salmonella enterica. In outline: (§1)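 Overnight cultures were grown in Luria broth at 37 °C and used to seed 5 mL soft agar (0.75%) in the same medium, poured over 1.5% hard agar. Compounds in MQ-H2O or DMSO were two-fold serially diluted from stock, and 10 µL of each was spotted. After drying, plates were incubated overnight at 37 °C. Growth inhibition at each spot was scored, and MIC was taken from triplicates.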

Assay [2] deals with Escherichia coli. Nature of the assay: Antibacterial activity against Escherichia coli ATCC 25922 assessed as bacterial growth inhibition after overnight incubation by spot-on-lawn assay. Format: functional. In outline:
as §1

The test system of assay [3] is Staphylococcus aureus. Briefly: Antibacterial activity against Staphylococcus aureus ATCC 25923 assessed as bacterial growth inhibition after overnight incubation by spot-on-lawn assay. The format is functional. In outline: (§2)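 Tryptic Soy Broth at 25 °C was used for culture and for the 0.75% soft-agar overlay, which was seeded from overnight cultures and poured onto 1.5% agar. Two-fold dilution series in MQ-H2O or DMSO were spotted (10 µL), dried, and incubated overnight at 25 °C. Growth inhibition at each spot was recorded, and MIC was derived from triplicate assays.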

Assay [4] deals with Listeria monocytogenes. Nature of the assay: Antibacterial activity against Listeria monocytogenes ATCC 15313 assessed as bacterial growth inhibition after overnight incubation by spot-on-lawn assay. Format: functional. In outline:
(§3)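 Lawns were prepared in All Purpose Tween medium at 25 °C: overnight cultures went into 5 mL soft agar (0.75%) poured onto 1.5% agar plates. Aqueous or DMSO solutions were two-fold serially diluted, and 10 µL aliquots were spotted and dried. Plates were incubated overnight at 25 °C. Inhibition was read at the spot locations, and MIC was based on triplicates.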

The test system of assay [5] is Acinetobacter baumannii. Briefly: Antibacterial activity against Acinetobacter baumannii ATCC 19606 assessed as bacterial growth inhibition after overnight incubation by spot-on-lawn assay. The format is functional. Particulars: ATCC 19606 = CIP 70.34 = JCM 6841. In outline: as §1
Assay [6] has as its system Enterococcus faecalis. Briefly: Antibacterial activity against Enterococcus faecalis ATCC 7080 assessed as bacterial growth inhibition after overnight incubation by spot-on-lawn assay. Format: functional. In outline:
as §3

The test system of assay [7] is Pseudomonas aeruginosa. Briefly: Antibacterial activity against Pseudomonas aeruginosa ATCC 14207 assessed as bacterial growth inhibition after overnight incubation by spot-on-lawn assay. Format: functional. In outline: as §1
For assay [8], the system named is Listeria monocytogenes. Briefly: Antibacterial activity against Listeria monocytogenes ATCC 15313 assessed as bacterial growth inhibition at 250 mg/ml after overnight incubation by spot-on-lawn assay. The format is functional, organism-based. In outline:
as §3

Assay [9] deals with Acinetobacter baumannii. Briefly: Antibacterial activity against Acinetobacter baumannii ATCC 19606 assessed as bacterial growth inhibition at 250 mg/ml after overnight incubation by spot-on-lawn assay. The format is functional, organism-based. Particulars: ATCC 19606 = CIP 70.34 = JCM 6841. In outline: as §1
The subject of assay [10] is Enterococcus faecalis. Nature of the assay: Antibacterial activity against Enterococcus faecalis ATCC 7080 assessed as bacterial growth inhibition at 250 mg/ml after overnight incubation by spot-on-lawn assay. Format: functional, organism-based. In outline: as §3
The subject of assay [11] is Escherichia coli. Briefly: Antibacterial activity against Escherichia coli ATCC 25922 assessed as bacterial growth inhibition at 250 mg/ml after overnight incubation by spot-on-lawn assay. Format: functional, organism-based. In outline:
as §1

For assay [12], the system named is Salmonella typhimurium. Briefly: Antibacterial activity against Salmonella typhimurium ATCC 13311 assessed as bacterial growth inhibition at 250 mg/ml after overnight incubation by spot-on-lawn assay. The format is functional, organism-based. To be noted: Salmonella enterica subsp. enterica serovar Typhimurium. In outline: as §1
Assay [13] deals with Pseudomonas aeruginosa. Nature of the assay: Antibacterial activity against Pseudomonas aeruginosa ATCC 14207 assessed as bacterial growth inhibition at 250 mg/ml after overnight incubation by spot-on-lawn assay. Format: functional, organism-based. In outline:
as §1

Assay [14] concerns Staphylococcus aureus. Nature of the assay: Antibacterial activity against Staphylococcus aureus ATCC 25923 assessed as bacterial growth inhibition at 250 mg/ml after overnight incubation by spot-on-lawn assay. The format is functional, organism-based. In outline:
as §2

Converted amounts (≈) assume the structure as drawn. The source made the active and inactive calls. No cut-off for these calls is given here.

For `C[C@H]1N[C@H](CCCCN)C(=O)NNC1=O`, the MIC in assay [1] came to 62 mg/mL (≈ 289 mM); in assay [2] it was 31 mg/mL (≈ 145 mM); in [3] it was 62 mg/mL (≈ 289 mM); in assay [4], 16 mg/mL (≈ 74.7 mM); in assay [5], 62 mg/mL (≈ 289 mM); in assay [6], 16 mg/mL (≈ 74.7 mM).

Turning to `C[C@@H]1N[C@H](C)C(=O)NNC1=O`, the MIC in assay [1] was 26 mg/mL (≈ 165 mM); in assay [2] it was 3.2 mg/mL (≈ 20.4 mM); in assay [3] it was 26 mg/mL (≈ 165 mM); in assay [7], 52 mg/mL (≈ 331 mM); in [4], 26 mg/mL (≈ 165 mM); in assay [6] it was 26 mg/mL (≈ 165 mM).

With `C[C@H]1NCC(=O)NNC1=O`, the MIC came out at 0.98 mg/mL (≈ 6.85 mM) in assay [1]; 0.06 mg/mL (≈ 0.419 mM) in [2]; 2 mg/mL (≈ 14 mM) in assay [3]; 3.9 mg/mL (≈ 27.2 mM) in assay [7]; 2 mg/mL (≈ 14 mM) in assay [4]; 0.12 mg/mL (≈ 0.838 mM) in [5]. Moreover, the minimum inhibitory concentration (MIC) in [6] came to 2 mg/mL (≈ 14 mM).

Turning to `C[C@@H]1NCC(=O)NNC1=O`, the MIC in [1] came to 19 mg/mL (≈ 133 mM); in assay [2], 2.3 mg/mL (≈ 16.1 mM); in [3], 75 mg/mL (≈ 524 mM); in assay [7] it was 38 mg/mL (≈ 265 mM); in assay [4] it was 38 mg/mL (≈ 265 mM); in [5], 19 mg/mL (≈ 133 mM).

For the compound `C[C@H]1N[C@H](C)C(=O)NNC1=O`, the result in [8], in [9], in [10], in assay [11], in assay [12] and in assay [13] was inactive. The outcome in [14] was inactive.

For `C[C@@H]1N[C@@H](C)C(=O)NNC1=O`, the result in assay [8], in [9], in [10], in assay [11], in assay [12] and in assay [13] was inactive. Moreover, in assay [14], the result was inactive.

For `C[C@H]1N[C@@H](CCCCN)C(=O)NNC1=O`, the MIC in assay [1] turned out to be 3.9 mg/mL (≈ 18.2 mM); in assay [2], 0.49 mg/mL (≈ 2.29 mM); in [3], 31 mg/mL (≈ 145 mM); in assay [7], 62 mg/mL (≈ 289 mM); in assay [4], 7.8 mg/mL (≈ 36.4 mM); in [5], 0.98 mg/mL (≈ 4.57 mM). Moreover, the minimal inhibitory concentration (MIC) in assay [6] came out at 62 mg/mL (≈ 289 mM).
